In ChEMBL document CHEMBL2069297, “Inhibition of galactosyltransferases by a novel class of donor analogues” (J Med Chem, 2012):
Activity calls are given as the source filed them. The rule behind the calls is not given here.

Experiments:
Neisseria meningitidis [1] = test: Binding affinity to Neisseria meningitidis alpha-1,4-GalT after 10 mins by fluorescence quenching assay
Outline: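 Titration of the fluorescent donor analogue (200 nM final) with LgtC protein stock diluted 1/5 to 1/640 (eight dilutions) in A/B buffer (50 mM MOPS pH 7.0, 20 mM MnCl2, 1 mg/mL BSA). Emission read after 10 min at 37 °C (excitation 350 nm, emission 430 nm) and plotted against enzyme dilution. Run in triplicate.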

Neisseria meningitidis [2] = test: Binding affinity to Neisseria meningitidis alpha-1,4-GalT by fluorescence quenching assay in presence of unlabeled UDP-Gal and UDP
[3] = biological target: T1, Beta-1,4-galactosyltransferase 1 (Bos taurus) (UniProt P08037); test: Ratio of Km for the compound to Km for UDP-Gal in bovine beta-1,4-GalT
T1 sequence (whole entry): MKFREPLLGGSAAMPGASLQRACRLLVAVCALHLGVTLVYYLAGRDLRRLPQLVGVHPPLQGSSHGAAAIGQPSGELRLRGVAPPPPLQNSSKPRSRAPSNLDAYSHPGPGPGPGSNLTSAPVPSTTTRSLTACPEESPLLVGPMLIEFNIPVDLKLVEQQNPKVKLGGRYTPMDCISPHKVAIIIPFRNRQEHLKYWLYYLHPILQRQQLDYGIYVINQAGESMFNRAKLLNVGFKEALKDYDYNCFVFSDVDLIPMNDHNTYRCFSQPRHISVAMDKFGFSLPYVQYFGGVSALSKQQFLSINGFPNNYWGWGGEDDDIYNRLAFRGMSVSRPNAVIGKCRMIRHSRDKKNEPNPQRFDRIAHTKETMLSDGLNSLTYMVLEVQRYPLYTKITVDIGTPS

[4] = Drug uptake in human HL60 cell endoplasmic reticulum at 100 uM after 24 hrs by confocal fluorescence microscopy; format: ADME, cell-based; details: hl-60, 24 h
Outline: (§1)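 HL-60 cells were grown in RPMI 1640 with 16.7% (v/v) heat-inactivated FCS, L-glutamine and PenStrep. They were seeded at 10^6 cells/mL onto a glass coverslip and kept 24 h at 37 °C, 5% CO2 with the sodium-salt analogue at 100 μM. The coverslip was washed with medium to remove extracellular fluorophore. The compound's intrinsic blue fluorescence (λem 434 nm) was imaged by confocal microscopy at 364 nm.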

[5] = Drug uptake in human HL60 cell golgi apparatus at 100 uM after 24 hrs by confocal fluorescence microscopy; format: ADME, cell-based; details: hl-60, 24 h; outline: as §1
[6] = Inhibition of Neisseria meningitidis alpha-1,4-GalT after 15 mins by Dixon plot analysis
Outline: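 Radiochemical transfer assay with DTT-activated N. meningitidis LgtC (0.010 ng): UDP-Gal 0.57 μM plus UDP-[3H]-Gal, Lacβ-O(CH2)8CO2Me 2 mM, DTT 1.7 mM, inhibitor 0–12.5 μM, in A/B buffer pH 7. Incubated 15 min at 37 °C, stopped with water.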

[7] = biological target: N-acetyllactosaminide alpha-1,3-galactosyltransferase (Bos taurus, UniProt P14769); test: Inhibition of alpha-1,3-GalT in bovine after 15 mins by Dixon plot analysis
Sequence of N-acetyllactosaminide alpha-1,3-galactosyltransferase (P14769 whole entry): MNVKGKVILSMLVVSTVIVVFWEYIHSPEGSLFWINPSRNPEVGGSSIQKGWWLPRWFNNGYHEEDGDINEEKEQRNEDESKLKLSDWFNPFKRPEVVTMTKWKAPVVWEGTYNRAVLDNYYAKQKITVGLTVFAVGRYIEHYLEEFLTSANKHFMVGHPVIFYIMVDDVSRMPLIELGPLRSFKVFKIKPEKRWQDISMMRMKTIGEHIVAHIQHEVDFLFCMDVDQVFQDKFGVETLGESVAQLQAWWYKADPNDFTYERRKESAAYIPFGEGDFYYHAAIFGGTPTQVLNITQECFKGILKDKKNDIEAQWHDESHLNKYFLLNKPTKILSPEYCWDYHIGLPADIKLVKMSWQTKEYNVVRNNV
Outline: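 Bovine α-1,3-GalT (1.3 μg) in A/B buffer pH 7 with UDP-Gal 76 μM plus UDP-[3H]-Gal, Lacβ-O(CH2)8CO2Me 500 μM, and inhibitor 0–62.5 μM. Incubated 15 min at 37 °C, stopped with water; radiolabeled galactose transfer measured.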

[8] = Inhibition of human GTB after 15 mins by Dixon plot analysis
Outline: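 Radiochemical assay on human GTB (0.049 ng): UDP-Gal 26 μM with UDP-[3H]-Gal, Fucα1,2Galβ-O(CH2)7CH3 acceptor 500 μM, inhibitor 0–62.5 μM, in A/B buffer pH 7. Incubated 15 min at 37 °C, then quenched with water.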

[9] = Binding affinity to Neisseria meningitidis alpha-1,4-GalT after 15 mins by competitive binding assay

Ratio [3]	Ki [6] [µM]	Ki [7] [µM]	Ki [8] [µM]	Compound	other results
3.3				COc1ccc(-c2cn([C@@H]3O[C@H](COP(=O)(O)OP(=O)(O)O[C@H]4O[C@H](CO)[C@H](O)[C@H](O)[C@H]4O)[C@@H](O)[C@H]3O)c(=O)[nH]c2=O)cc1	
6	6	76	48	O=c1[nH]c(=O)n([C@@H]2O[C@H](COP(=O)(O)OP(=O)(O)O[C@H]3O[C@H](CO)[C@H](O)[C@H](O)[C@H]3O)[C@@H](O)[C@H]2O)cc1-c1ccccc1	
2				O=Cc1ccc(-c2cn([C@@H]3O[C@H](COP(=O)(O)OP(=O)(O)O[C@H]4O[C@H](CO)[C@H](O)[C@H](O)[C@H]4O)[C@@H](O)[C@H]3O)c(=O)[nH]c2=O)s1 [listing 1 of 2 here]	
2	1.9	90	33	O=c1[nH]c(=O)n([C@@H]2O[C@H](COP(=O)(O)OP(=O)(O)O[C@H]3O[C@H](CO)[C@H](O)[C@H](O)[C@H]3O)[C@@H](O)[C@H]2O)cc1-c1ccco1	
	0.45		2.4	O=Cc1ccc(-c2cn([C@@H]3O[C@H](COP(=O)(O)OP(=O)(O)O[C@H]4O[C@H](CO)[C@H](O)[C@H](O)[C@H]4O)[C@@H](O)[C@H]3O)c(=O)[nH]c2=O)s1 [listing 2 of 2 here]	

Continued, molecule first:

Compound	Ratio [3]	Ki [6] [µM]	Ki [7] [µM]	Ki [8] [µM]	other results
O=Cc1ccc(-c2cn([C@@H]3O[C@H](COP(=O)(O)OP(=O)(O)CC[C@H]4O[C@H](CO)[C@H](O)[C@H](O)[C@H]4O)[C@@H](O)[C@H]3O)c(=O)[nH]c2=O)s1 [listing 1 of 2 here]					Activity (Neisseria meningitidis [1]): Dose-dependent effect; Activity (Neisseria meningitidis [2]): inactive
O=Cc1ccc(-c2cn([C@@H]3O[C@H](COP(=O)([O-])OP(=O)([O-])O[C@H]4O[C@H](CO)[C@H](O)[C@H](O)[C@H]4O)[C@@H](O)[C@H]3O)c(=O)[nH]c2=O)s1.[Na+].[Na+]					Drug uptake [4]: Active; Drug uptake [5]: Active
O=c1ccn([C@@H]2O[C@H](COP(=O)(O)OP(=O)(O)O)[C@@H](O)[C@H]2O)c(=O)[nH]1 [URIDINE_DIPHOSPHATE]					IC50 [9]: 46 µM
O=Cc1ccc(-c2cn([C@@H]3O[C@H](COP(=O)([O-])OP(=O)([O-])CC[C@H]4O[C@H](CO)[C@H](O)[C@H](O)[C@H]4O)[C@@H](O)[C@H]3O)c(=O)[nH]c2=O)s1.[Na+].[Na+]					Drug uptake [4]: Active; Drug uptake [5]: Active
O=Cc1ccc(-c2cn([C@@H]3O[C@H](COP(=O)(O)OP(=O)(O)CC[C@H]4O[C@H](CO)[C@H](O)[C@H](O)[C@H]4O)[C@@H](O)[C@H]3O)c(=O)[nH]c2=O)s1 [listing 2 of 2 here]		1.7	18	3.8	
